Measurements taken from PMC11931566 (RSC Medicinal Chemistry, 2025).
Where two headings read alike, the source gives them in different places.

Legend:
nine melanoma cell lines = experiment: GI50 evaluation, melanoma cell lines; type: cell-based, human; conditions: for GI50: Homo sapiens
Summary of the method: (§1)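 GI50 determined per human cancer cell line, grouped by tumour type, with a 3 μM cut-off applied. Per-panel average GI50 and range were calculated. Fold change was taken as the ratio of the average GI50 to that of a reference antitumor ether lipid.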

[1] = system: seven colon cancer cell lines; experiment: GI50 evaluation, colon cancer cell lines; type: cell-based, human; conditions: for GI50: Homo sapiens
Summary of the method: as §1

eight renal cancer cells = experiment: GI50 evaluation, renal cancer cells; type: cell-based, human; conditions: for GI50: Homo sapiens
Summary of the method: as §1

caspase 8 = experiment: Western blot in A549 cells, caspase 8; type: cell-based, human; conditions: 24 h
A549 cells [2] = experiment: Annexin V-FITC/PI double staining analysis; type: cell-based, human; conditions: 48 h, different concentrations
Summary of the method: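 A549 cells were treated with several concentrations of test compound, stained with annexin-V and propidium iodide, and analysed by FACS. Live, early apoptotic, late apoptotic and necrotic populations were quantified as percentages.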

phospho-Rb (p-Rb) = experiment: Western blot in A549 cells, phospho-Rb; type: cell-based, human; conditions: 24 h
BAX = experiment: Western blot in A549 cells, BAX; type: cell-based, human; conditions: 24 h
H322M = experiment: Cell growth inhibition; type: cell-based; conditions: Homo sapiens, NCI-H322M, read-out: % growth inhibition, H322M
Summary of the method: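 Single-dose screen of non-small cell lung cancer lines (adenocarcinoma, metastatic adenocarcinoma, large cell and squamous carcinoma) with test compound at 10 μM. Read-out is % growth inhibition per cell line. Run as part of the NCI-60 human tumour cell line screen at the National Cancer Institute.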

[3] = system: non-small cell lung cancer cell lines; experiment: Cell growth inhibition, panel of nine NSCLC cell lines; type: cell-based, human
Summary of the method: as §1

CDK6 = experiment: Western blot in A549 cells, CDK6; type: cell-based, human; conditions: 24 h
PARP = experiment: Western blot in A549 cells, PARP and cleaved PARP; type: cell-based, human; conditions: 24 h
CDK4 = experiment: Western blot in A549 cells, CDK4; type: cell-based, human; conditions: 24 h
A549 cells [4] = experiment: Cell cycle distribution analysis; type: cell-based, human; conditions: 24 h, different concentrations
Summary of the method: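 A549 lung cancer cells were treated with several concentrations of test compound, stained with propidium iodide for DNA content, and analysed by flow cytometry. Fractions in G0/G1, S and G2/M phases were quantified.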

[5] = system: ovarian cancer cell lines; experiment: GI50 evaluation, ovarian cancer cell lines; type: cell-based, human; conditions: for GI50: Homo sapiens
Summary of the method: as §1

CDK1 = experiment: Western blot in A549 cells, CDK1; type: cell-based, human; conditions: western blot (Fig. S1)
[6] = system: two prostate cancer cell lines; experiment: GI50 evaluation, prostate cancer cell lines; type: cell-based, human; conditions: for GI50: Homo sapiens, read-out: calculated average GI50, prostate cancer
Summary of the method: as §1

58 cancer cell lines = experiment: Spectrum of anticancer activity, 58 cancer cell lines; type: cell-based, human; conditions: 10 μM
Summary of the method: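 Spectrum screen over 58 human cancer cell lines covering leukemia, CNS, prostate, breast, lung and other tumour types, run in the NCI-60 screen at the National Cancer Institute. % growth inhibition per line; counts of lines above 50% and above 100% inhibition, plus mean growth inhibition across the 58 lines.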

[7] = Selectivity against normal cells, MRC-5; type: cell-based, human; conditions: human, MRC-5 normal foetal lung fibroblast cells
[8] = system: normal human foetal lung fibroblast MRC-5 cell line; experiment: Selectivity against normal cells, MRC-5; type: cell-based; conditions: lung cancer cells rather than normal lung cells (MRC-5)
CDK7 = experiment: Western blot in A549 cells, CDK7; type: cell-based, human; conditions: western blot (Fig. S1)
cyclin D1 = experiment: Western blot in A549 cells, cyclin D1; type: cell-based, human; conditions: 24 h
CDK8 = experiment: Western blot in A549 cells, CDK8; type: cell-based, human; conditions: western blot (Fig. S1)
[9] = system: six CNS cancer cell lines; experiment: GI50 evaluation, CNS cancer cell lines; type: cell-based, human; conditions: for GI50: Homo sapiens
Summary of the method: as §1

CDK2 = experiment: Western blot in A549 cells, CDK2; type: cell-based, human; conditions: 24 h
HCT15 = experiment: GI50 evaluation, HCT15 colon adenocarcinoma; type: cell-based, human; conditions: cut-off value of 3 μM
Summary of the method: as §1

ACHN = experiment: GI50 evaluation, ACHN renal cancer; type: cell-based, human; conditions: cut-off value of 3 μM
Summary of the method: as §1

[10] = system: five breast cancer cell lines; experiment: GI50 evaluation, breast cancer cell lines; type: cell-based, human; conditions: for GI50: Homo sapiens, read-out: calculated average GI50, breast cancer
Summary of the method: as §1

[11] = system: four leukemic cancer cells; experiment: GI50 evaluation, leukemic cancer cells; type: cell-based, human; conditions: from average GI50
Summary of the method: as §1

UO31 = experiment: GI50 evaluation, UO31 renal cancer; type: cell-based, human; conditions: cut-off value of 3 μM
Summary of the method: as §1

COLO205 = experiment: GI50 evaluation, COLO205 colon cancer; type: cell-based; conditions: Homo sapiens, COLO 205, read-out: GI50, COLO205
Summary of the method: as §1

HCC2998 = experiment: GI50 evaluation, HCC2998 colon cancer; type: cell-based; conditions: Homo sapiens, HCC 2998, read-out: GI50, HCC2998
Summary of the method: as §1

[12] = read-out: calculated average GI50, melanoma
[13] = read-out: GI50 range, colon cancer
[14] = read-out: calculated average GI50, colon cancer
[15] = read-out: GI50 range, renal cancer
[16] = read-out: calculated average GI50, renal cancer
[17] = Homo sapiens, read-out: GI50 range, non-small cell lung cancer
[18] = Homo sapiens, read-out: calculated average GI50, non-small cell lung cancer
[19] = read-out: GI50 range, ovarian cancer
[20] = read-out: calculated average GI50, ovarian cancer
[21] = read-out: GI50 range, CNS cancer
[22] = read-out: calculated average GI50, CNS cancer

SMILES: CCCCCCCCCCCCCCCCCCOc1ccccc1CC(=O)OCC[N+](C)(C)C.[I-] [Compound 6]
- GI50 (nine melanoma cell lines; read-out: GI50 range, melanoma): 1570 to 2340 nM
- GI50 (nine melanoma cell lines; [12]): 1730 nM
- GI50 [1, 13]: 1590 to 2960 nM
- GI50 [1, 14]: 1910 nM
- average fold increase compared to the potency of edelfosine, colon cancer ([1]; from average GI50): 4 fold
- GI50 (eight renal cancer cells; [15]): 0.49 to 1.75 µM
- GI50 (eight renal cancer cells; [16]): 1.35 µM
- average fold increase compared to the potency of edelfosine, renal cancer (eight renal cancer cells; from average GI50): 18.5 fold
- caspase 8 cleavage (caspase 8): cleavage of caspase 8
- apoptosis induction (early apoptosis population) (A549 cells [2]): increase in the portion of cells that entered the early apoptosis state
- necrosis (A549 cells [2]): no significant necrosis
- formation of phospho-Rb (p-Rb) (phospho-Rb (p-Rb)): inhibited dose-dependently
- BAX level (BAX): dose-dependent upregulation of BAX
- inhibition at 10 µM (H322M): 33.5%
- inhibition at 10 µM ([3]; Homo sapiens, read-out: % growth inhibition (range) against H460, A549, HOP62, HOP92, and H522 cell lines, 10 µM): 88.5 to 114%
- GI50 [3, 17]: 1250 to 2170 nM
- GI50 [3, 18]: 1620 nM
- average fold increase compared to the potency of edelfosine, NSCLC ([3]; from average GI50): 15.5 fold
- CDK6 protein level (CDK6): dose-dependent inhibition
- PARP cleavage (PARP): dose-dependent PARP cleavage
- CDK4 protein level (CDK4): dose-dependent inhibition
- counts of cells in G0/G1 phase (A549 cells [4]): increased dose-dependently
- counts of cells in the S and G2/M phases (A549 cells [4]): decreased in a dose-dependent pattern
- GI50 [5, 19]: 0.65 to 9.84 µM
- GI50 [5, 20]: 2.64 µM
- fold increase compared to the potency of edelfosine, ovarian cancer ([5]; from average GI50): 9.5 fold
- CDK1 protein level (CDK1): no dose-dependent inhibition
- GI50 [6]: 1600 nM
- fold increase compared to the potency of edelfosine, prostate cancer ([6]; from average GI50): 33.5 fold
- number of cell lines out of 58 inhibited by more than 50% (58 cancer cell lines): 50
- number of cell lines out of 58 inhibited by more than 100% (58 cancer cell lines): 9
- GI50 [7]: 16.7 µM
- selectivity index, average [8]: 10.31
- selectivity index, range [8]: 7.70–13.36
- CDK7 protein level (CDK7): no dose-dependent inhibition
- cyclin D1 protein level (cyclin D1): dose-dependent inhibition
- CDK8 protein level (CDK8): no dose-dependent inhibition
- GI50 [9, 21]: 1230 to 2030 nM
- GI50 [9, 22]: 1590 nM
- CDK2 protein level (CDK2): dose-dependent inhibition

SMILES: CCCCCCCCCCCCCCCCCCOc1ccccc1CC(=O)OCC[N+](CC)(CC)CC.[I-] [Compound 8]
- GI50 (nine melanoma cell lines; read-out: GI50 range, melanoma): 880 to 1900 nM
- GI50 (nine melanoma cell lines; [12]): 1330 nM
- average fold increase compared to the potency of edelfosine, melanoma (nine melanoma cell lines; from average GI50): 29 fold
- GI50 [1, 13]: 1040 to 4390 nM
- GI50 [1, 14]: 1880 nM
- GI50 relative to cut-off, HCT15 (HCT15): outside the applied cut-off window
- GI50 relative to cut-off, ACHN (ACHN): more than the applied cut-off value
- GI50 [10]: 1430 nM
- fold increase compared to the potency of edelfosine, breast cancer ([10]; from average GI50): ~47 fold
- GI50 [3, 17]: 1100 to 4030 nM
- GI50 [3, 18]: 1800 nM
- average fold increase compared to the potency of edelfosine, leukemia [11]: 13 fold
- GI50 [5, 19]: 0.92 to 7.58 µM
- GI50 [5, 20]: 2.67 µM
- number of cell lines out of 58 inhibited by more than 50% (58 cancer cell lines): 49
- number of cell lines out of 58 inhibited by more than 100% (58 cancer cell lines): 10
- GI50 relative to cut-off, UO31 (UO31): more than the applied cut-off value
- GI50 [9, 21]: 970 to 1620 nM
- GI50 [9, 22]: 1350 nM
- fold increase compared to the potency of edelfosine, CNS cancer ([9]; from average GI50): more than 15 fold

SMILES: CCCCCCCCCCCCCCCCCCOc1ccccc1CC(=O)OCC[N+]1(C)CCCC1.[I-] [Compound 9]
- GI50 (nine melanoma cell lines; read-out: GI50 range, melanoma): 1630 to 2820 nM
- GI50 (nine melanoma cell lines; [12]): 2070 nM
- GI50 [1, 14]: 2170 nM
- GI50 relative to cut-off, HCT15 (HCT15): outside the applied cut-off window
- GI50 relative to cut-off, ACHN (ACHN): more than the applied cut-off value
- GI50 [3, 17]: 1220 to 8220 nM
- GI50 [3, 18]: 2670 nM
- GI50 [5, 19]: 1.52 to 18.9 µM
- GI50 [5, 20]: 6.3 µM
- number of cell lines out of 58 inhibited by more than 50% (58 cancer cell lines): 43
- number of cell lines out of 58 inhibited by more than 100% (58 cancer cell lines): 3
- GI50 relative to cut-off, UO31 (UO31): more than the applied cut-off value
- GI50 [9, 21]: 1260 to 2830 nM
- GI50 [9, 22]: 1820 nM

SMILES: CCCCCCCCCCCCCCCCCCOc1ccccc1CC(=O)OCC[N+]1(C)CCCCC1.[I-] [Compound 10]
- GI50 (nine melanoma cell lines; read-out: GI50 range, melanoma): 1700 to 2790 nM
- GI50 (nine melanoma cell lines; [12]): 2070 nM
- GI50 [1, 14]: 2160 nM
- GI50 relative to cut-off, HCT15 (HCT15): outside the applied cut-off window
- GI50 relative to cut-off, ACHN (ACHN): more than the applied cut-off value
- GI50 [3, 17]: 1320 to 5780 nM
- GI50 [3, 18]: 2350 nM
- GI50 [5, 19]: 1.54 to 18.2 µM
- GI50 [5, 20]: 6.28 µM
- number of cell lines out of 58 inhibited by more than 50% (58 cancer cell lines): 31
- number of cell lines out of 58 inhibited by more than 100% (58 cancer cell lines): 6
- GI50 relative to cut-off, UO31 (UO31): more than the applied cut-off value
- GI50 [9, 21]: 1390 to 2930 nM
- GI50 [9, 22]: 1920 nM

SMILES: CCCCCCCCCCCCCCCCCCOCC(COP(=O)([O-])OCC[N+](C)(C)C)OC (centres unmarked) [edelfosine, reference compound]
- GI50 (nine melanoma cell lines; read-out: GI50 range, melanoma): 15400 to 98400 nM
- GI50 (nine melanoma cell lines; [12]): 38700 nM
- GI50 [1, 13]: 2380 to 14700 nM
- GI50 [1, 14]: 7800 nM
- GI50 (eight renal cancer cells; [15]): 12.1 to 72.8 µM
- GI50 (eight renal cancer cells; [16]): 25 µM
- GI50 [10]: > 67200 nM
- GI50 (COLO205): 2650 nM
- GI50 [3, 17]: 7050 to 46800 nM
- GI50 [3, 18]: 25200 nM
- GI50 [5, 19]: 6.67 to 42.3 µM
- GI50 [5, 20]: 25.2 µM
- GI50 [6]: > 53600 nM
- GI50 (HCC2998): 2380 nM
- GI50 [9, 21]: 8750 to 58500 nM
- GI50 [9, 22]: 21400 nM
